Source: ChEMBL document CHEMBL3421564, “Synthesis and biological evaluation of indolyl-pyridinyl-propenones having either methuosis or microtubule disruption activity” (2015)
The source made the active and inactive calls. The calls are words filed in the database; no cut-off is given here.

Columns and labels:
[1] = tested on: U-251; assay: Growth inhibition of human U251 cells at 10 uM after 24 hrs sulphorhodomine B colorimetric assay; format: functional, cell-based
[2] = tested on: U-251; assay: Induction of methuosis in human U251 cells assessed as small cytoplasmic vacuolization and extensive blebbing of the plasma membrane at 2.5 uM after 4 hrs by phase contrast microscopy
[3] = tested on: U-251; assay: Induction of methuosis in human U251 cells assessed as cytoplasmic vacuolization at 2.5 uM up to 48 hrs by phase contrast microscopy; format: functional, cell-based
Outline: (§1)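 Live U251 cells seeded at 10^5 per 35 mm dish; fresh medium with compound added after 1 day, DMSO vehicle control. Phase-contrast images taken at set intervals after drug addition (4 h to 48 h). Vacuolization, blebbing, rounding and detachment scored by eye.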

[4] = molecular target: T1, Tubulin (Homo sapiens) (UniProt P68371+Q9H4B7+P0DPH7+P68366+Q13509+Q71U36+P04350+Q3ZCM7+P07437+P68363+Q9BQE3+Q6PEY2+Q13885+Q9BVA1+Q9BUF5); assay: Inhibition of tubulin polymerization in human U251 cells at 3 uM after 4 hrs by immunoblot analysis; format: cell-based; conditions: U-251
Outline: (§2)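 Seeded at 1.4 × 10^6 cells per 10 cm dish and treated one day later for 4 h, DMSO control. Cells scraped into 37 °C lysis buffer (100 mM PIPES pH 6.9, 5 mM MgCl2, 1 mM EGTA, 30% glycerol, detergents, 2 mM GTP, protease inhibitors) and spun at 100000g for 1 h at 37 °C. Pellet (polymer) and supernatant tubulin measured by anti-α-tubulin immunoblot with chemiluminescence. Polymer fraction expressed as % of DMSO control; mean ± S.D. of three experiments, two-tailed t test.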

[5] = molecular target: T1, Tubulin (Homo sapiens); assay: Inhibition of tubulin polymerization in human U251 cells at 0.1 uM after 4 hrs by immunoblot analysis; format: cell-based; conditions: U-251; outline: as §2
[6] = tested on: U-251; assay: Induction of methuosis in human U251 cells assessed as cytoplasmic vacuolization at 2.5 uM within 4 hrs by phase contrast microscopy; format: functional, cell-based; outline: as §1

Row | Compound | growth inhibition (GI) [1] | inhibition [4] | inhibition [5] | other results
1 | COc1ccc2[nH]c(C(=O)O)c(/C=C/C(=O)c3ccncc3)c2c1 | inactive | – | – | Activity [2]: Active
2 | NCc1ccc2[nH]cc(/C=C/C(=O)c3ccncc3)c2c1 | inactive | – | – | Activity [3]: inactive
3 | CCCOC(=O)c1[nH]c2ccc(OC)cc2c1/C=C/C(=O)c1ccncc1 | – | Active | inactive | –
4 | CCCCOc1ccc2[nH]c(C)c(/C=C/C(=O)c3ccncc3)c2c1 | inactive | – | – | Activity [3]: Active
5 | CCCOc1ccc2[nH]c(C)c(/C=C/C(=O)c3ccncc3)c2c1 | – | – | inactive | –
6 | COc1ccc2[nH]c(C(F)(F)F)c(/C=C/C(=O)c3ccncc3)c2c1 | – | Active | inactive | –
7 | COc1ccc2[nH]c(C)c(/C=C/C(=O)c3ccncc3)c2c1 | – | – | inactive | –
8 | CCOC(=O)c1[nH]c2ccc(OC)cc2c1/C=C/C(=O)c1ccncc1 | – | Active | inactive | –
9 | Cc1[nH]c2ccc(N)cc2c1/C=C/C(=O)c1ccncc1 | inactive | – | – | Activity [6]: inactive
